Assay results taken from ChEMBL document CHEMBL4699532, “Decoding the Papain Inhibitor from Streptomyces mobaraensis as Being Hydroxylated Chymostatin Derivatives: Purification, Structure Analysis, and Putative Biosynthetic Pathway” (J Nat Prod, 2020).
pIC50: −log10 of the molar value.

Tests used:
Papain = biological target: T1, Papain (Carica papaya, UniProt P00784); experiment: Inhibition of papaya papain using cbzFRamc substrate preincubated for 10 mins followed by addition of substrate and measured every 30 sec for 60 mins by fluorescence based assay
T1 sequence (P00784 whole entry): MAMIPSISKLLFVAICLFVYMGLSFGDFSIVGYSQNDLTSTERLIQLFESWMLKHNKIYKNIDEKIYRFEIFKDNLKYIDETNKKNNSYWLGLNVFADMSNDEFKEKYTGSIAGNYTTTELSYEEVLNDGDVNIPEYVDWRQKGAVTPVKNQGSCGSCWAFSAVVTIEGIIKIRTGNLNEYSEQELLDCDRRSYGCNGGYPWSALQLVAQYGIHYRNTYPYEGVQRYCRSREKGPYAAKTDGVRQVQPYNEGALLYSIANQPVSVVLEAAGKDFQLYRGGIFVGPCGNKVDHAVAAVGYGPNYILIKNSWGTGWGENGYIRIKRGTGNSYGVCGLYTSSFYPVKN
In short: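 Papain, 1.5 nM final (added as 15 nM stock), preincubated with inhibitor for 10 min at 30 °C in 50 mM phosphate pH 6.8, 10 mM EDTA, 2 mM DTT. Started with 50 μM cbzFRamc. AMC release read every 30 s for 60 min (ex 350, em 450 nm), in triplicate. IC50 from fitted data.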

[1] = Inhibition of chymotrypsin (unknown origin) using sucAAPFamc substrate preincubated for 10 mins followed by addition of substrate and measured every 30 sec for 60 mins by fluorescence based assay; design: species or system Homo sapiens
In short: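 Chymotrypsin, 1.5 nM final (added as 15 nM stock), preincubated with inhibitor for 10 min at 30 °C in 100 mM Tris pH 7.8, 10 mM CaCl2. Started with sucAAPFamc (added as 15 μM stock). AMC release read every 30 s for 60 min (ex 350, em 450 nm), in triplicate. IC50 from fitted data.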

Homo sapiens = species: Homo sapiens; experiment: Binding affinity to chymotrypsin (unknown origin) assessed as change in melting temperature at 200 uM incubated for 15 mins by scanning fluorimetry
In short: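 20 μM chymotrypsin held on ice for 15 min with 200 μM inhibitor in 100 mM Tris pH 7.8, 10 mM CaCl2. Melting followed by tryptophan fluorescence at 330 and 350 nm during 1 °C/min heating (differential scanning fluorimetry), run in duplicate. Shift taken as difference from the enzyme's melting point.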

Papain (Carica papaya) = biological target: T2, Papain (Carica papaya) (UniProt P00784); experiment: Binding affinity to papaya papain assessed as change in melting temperature at 200 uM incubated for 15 mins by scanning fluorimetry
T2 sequence (whole entry): T1 sequence (P00784 whole entry)
In short: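 Melting followed by tryptophan fluorescence at 330 and 350 nm during 1 °C/min heating (differential scanning fluorimetry), run in duplicate. Shift taken as difference from the enzyme's melting point.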

pIC50 (Papain) | pIC50 [1] | ΔTm (Homo sapiens) | ΔTm (Papain (Carica papaya)) | Compound
8.20 | 8.32 | 15.1 °C | 0.9 °C | CC(C)[C@H](NC(=O)[C@@H](NC(=O)N[C@@H](Cc1ccc(O)cc1)C(=O)O)[C@H]1CCNC(=N)N1)C(=O)N[C@H](C=O)Cc1ccc(O)cc1
8.47 | < 4.52 | 1.7 °C | 0.9 °C | CC(C)[C@H](NC(=O)[C@H](CCCNC(=N)N)NC(=O)N[C@@H](Cc1ccccc1)C(=O)O)C(=O)N[C@H](C=O)CCCNC(=N)N [ANTIPAIN]
7.75 | 8.15 | 13.5 °C | 0.9 °C | CC(C)[C@H](NC(=O)[C@@H](NC(=O)N[C@@H](Cc1ccc(O)cc1)C(=O)O)[C@H]1CCNC(=N)N1)C(=O)N[C@H](C=O)Cc1ccccc1
8.66 | < 4.52 | 0.2 °C | 1 °C | CC(=O)N[C@@H](CC(C)C)C(=O)N[C@@H](CC(C)C)C(=O)N[C@H](C=O)CCCNC(=N)N [LEUPEPTIN]
